The values below come from the RNAGym collection of RNA variant scans (doi:10.1126/science.aae0568).

Fewer inactive variants are shown than the library holds.

To fix the notation:
B1: tRNA (parent)
chain: GUUCCGUUGGCGUAAUGGUAACGCGUCUCCCUCCUAAGGAGAAGACUGCGGGUUCGAGUCCCGUACGGAACG

The data set covers variants of B1. Nature of the data set: yeast fitness relative to wild type (ratio to wild type); higher = fitter; tRNA-Arg(CCU), competitive growth, 37 C, YPD. The essentials: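 The tRNA-Arg(CCU) gene variants were made by chemical synthesis with a 3% per-site mutation rate at 69 sites and inserted at the native genomic locus of Saccharomyces cerevisiae. After pooling, the strains were competed in YPD at 37°C for 24 hours in six parallel replicates. Gene amplicons from the start population and each end population were read by 100-nucleotide paired-end sequencing, and Darwinian fitness relative to wild type was taken from genotype frequency changes. Genotypes needed ≥ 100 starting reads, and estimates < 0.5 were set to 0.5.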
Consider C5A G10C G12A G23A, for which the yeast fitness is at most 0.5.

On to C5A A40G C66U, for which the yeast fitness amounted to 0.549.

With C5G C29U A42C C55U, the yeast fitness was at most 0.5.

On to C5A G39A U47A C55U G67A A69G, for which the yeast fitness was at most 0.5.

Turning to C5G A43G A70G, the yeast fitness amounted to 0.537.

On to C5G A14C C34G, for which the yeast fitness was at most 0.5.

Turning to C5A A37C C46U A65C, the yeast fitness is at most 0.5.

On to C5G C30U A65U, for which the yeast fitness is at most 0.5.

Consider C5A A15C C29A G39A C60G A70G, for which the yeast fitness is at most 0.5.

With C5G A21G U32C C49G A65G, the yeast fitness amounted to 0.553.

With C5A C22U U35C C49U C66U, the yeast fitness is at most 0.5.

As for C5G C11U A45C, the yeast fitness was at most 0.5.

For the variant C5A A69U A70C, the yeast fitness was found to be 0.768.

On to C5A C24U A37G A40G A42U C49U G67C A70G, for which the yeast fitness is at most 0.5.

As to C5A A40U G67C, the yeast fitness amounted to 0.627.

Take C5G A14G A15G C30U A45G U64A: the yeast fitness is at most 0.5.

In the case of C5A U19A G68C, the yeast fitness stood at 0.539.

C4U U54C: the yeast fitness is 0.921.

In the case of C5G A20U G25A C31U G41A C55G, the yeast fitness is at most 0.5.

Consider C5A A14G C31A C55A C61A G63A, for which the yeast fitness was 0.536.

With C5A C27A, the yeast fitness was 0.936.

C5G A36U A42G A57C: the yeast fitness was at most 0.5.

In the case of C5A C27G U47C A70U, the yeast fitness was found to be 0.578.

As to C5G C11U C29A, the yeast fitness was 0.53.

As for C5A A45U C55U G56A U59A C66G, the yeast fitness is at most 0.5.

In the case of C5A A20G C29A G51C G67C, the yeast fitness was at most 0.5.

For C5G A15U U53A, the yeast fitness is at most 0.5.

Take C5G A20C C22U C24U C55U: the yeast fitness was at most 0.5.

As to C5A G17A A43U C55U, the yeast fitness was at most 0.5.

With C5A C24G C29G A40C A43U U47A C60A, the yeast fitness is at most 0.5.

On to C5A C60G C61G, for which the yeast fitness was 0.544.

Turning to C5A U13C C29U G48C G52C A57C G58A, the yeast fitness was at most 0.5.

Consider C5G A14U G23C C33A, for which the yeast fitness was at most 0.5.

Consider C5A C11G C27U G41C, for which the yeast fitness was at most 0.5.

For C5G C11U A42U G68A, the yeast fitness was at most 0.5.

In the case of C5G A20C A42U G44A C61G, the yeast fitness is at most 0.5.

As to C5G A20U C30U, the yeast fitness is at most 0.5.

Regarding C5G A20C U54A, the yeast fitness is 0.616.

C5G A15G C24G U32A C34G G68A A69U A70U: the yeast fitness was found to be 0.516.

Turning to C5A G25A C33G C46A C66A, the yeast fitness was at most 0.5.

As to C5G A14U G18A A21U A42G C62U A65C, the yeast fitness was at most 0.5.

C5G A15G: the yeast fitness is 0.819.

As for C5A A21G G67C, the yeast fitness was 0.933.

In the case of C5G A42G C49G A70U, the yeast fitness was at most 0.5.

For the variant C5A G48C G67C, the yeast fitness is 0.591.

Turning to C5G A36U C66U, the yeast fitness is at most 0.5.

As for C5A A36U G39A A45G G63U, the yeast fitness is at most 0.5.

Consider C5A A36G G44A U47C A70U, for which the yeast fitness is at most 0.5.

In the case of C5G A15C C22A G63A A65G, the yeast fitness is at most 0.5.

Turning to C5A C46A G56C G68A A70G, the yeast fitness is at most 0.5.

Regarding C5G C11U A42G C49U, the yeast fitness was 0.548.

Take C5A C60G: the yeast fitness was 0.551.

With C5G A36U U59G A65U, the yeast fitness was at most 0.5.

As to C5G C11U C22A, the yeast fitness is at most 0.5.

C5G C22U U26A A65U: the yeast fitness is at most 0.5.

Turning to C5A U54A C55G A65C, the yeast fitness was at most 0.5.

Regarding C5A C60G C66U G67A, the yeast fitness is at most 0.5.

Consider C5A A14U C31G G63A, for which the yeast fitness was at most 0.5.

In the case of C5A A14U G50A A57U A70G, the yeast fitness is at most 0.5.

Regarding C5A A14U C27U C49G A57G, the yeast fitness is at most 0.5.

For C5A C24G A69U, the yeast fitness worked out at 0.578.

On to C5A C24G A69C, for which the yeast fitness was at most 0.5.

Take C5A C33U G67A: the yeast fitness was determined as 0.593.

For the variant C5A G25C G56C, the yeast fitness was at most 0.5.

On to C5A U19G, for which the yeast fitness was found to be 0.731.

In the case of C5A U19A A65C, the yeast fitness was determined as 0.538.

Turning to C5A A20U C29A, the yeast fitness is at most 0.5.

C5A U13A U35A U59C: the yeast fitness turned out to be 0.661.

Turning to C5G C11A A14G G25C C29G A57U C66U, the yeast fitness was at most 0.5.

With C5A G17A A21C C33G A43U, the yeast fitness is at most 0.5.

For C5G A15U A69U, the yeast fitness was 0.698.

Consider C5G A14U A20U G41A A57G, for which the yeast fitness was at most 0.5.

Regarding C5A A14U U53A, the yeast fitness was at most 0.5.

As for C5G A14U A21G G23A C31U G63C U64A C66G, the yeast fitness was at most 0.5.

For C5A C11A C24U U26C C29U C31G A42G, the yeast fitness was at most 0.5.

Turning to C5A U7G C29G C33U G44C A69C, the yeast fitness is at most 0.5.

As to C5A G51C G63C A65C A70U, the yeast fitness was at most 0.5.

With C5G C11G A15C A65C, the yeast fitness is at most 0.5.

As for C5G A14U C27U A42U A43U U47C, the yeast fitness is at most 0.5.

In the case of C5A G18C U35G A57C U64A, the yeast fitness is at most 0.5.

In the case of C5A G12A G18A, the yeast fitness was at most 0.5.

As to C5G C11U C31U, the yeast fitness amounted to 0.676.

Take C5G A21G G51A: the yeast fitness was 0.617.
